Laboratory results from ChEMBL document CHEMBL1123247, “Nucleoside conjugates. 7. Synthesis and antitumor activity of 1-beta-D-arabinofuranosylcytosine conjugates of ether lipids” (J Med Chem, 1986).

Tests used:
Assay type in all cases: functional, Mus musculus
[1] = test system: P388; assay: Antitumor activity was determined against the ip implanted P388 leukemia in mice by percent increase in life span at 133 mg/kg (treatment of 1,5,9qd schedule) dosage; conditions: route intraperitoneal
Method in brief: (§1)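 DBA/2J mice, 23-33 g, in groups of 6, were inoculated ip with 1×10^6 P388 cells on day 0. Dosing was ip from 24 h on the stated schedules, in 0.9% NaCl with 0.5% Tween-80 (sonicated solution or suspension). Survival was followed daily until death or 45 days. Median T/C was calculated from survivors per NCI protocols, with ILS = (T/C − 1) × 100.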

[2] = test system: L1210; assay: Antitumor activity against the ip implanted L1210 leukemia in mice expressed as optimal dose (1 qd treatment schedule) required to produce greatest increase in life span was determined
Method in brief: (§2)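 DBA/2J mice, groups of 6 (23-28 g), were inoculated ip with 1 × 10^6 L1210 cells on day 0. Dosing was ip from 24 h, in 0.9% NaCl with 0.5% Tween-80 (sonicated solution or suspension). Mice were observed daily until death or day 45. Median survival T/C followed NCI protocols, and ILS = (T/C − 1) × 100. Active range means doses giving ILS ≥25%; optimal dose means greatest ILS.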

[3] = test system: P388; assay: Antitumor activity against ip implanted P388 leukemia in mice expressed as active dose range (1-5qd treatment schedule) required to produce increase in life span by >25% was determined; Range is 40-80
Method in brief: (§3)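 P388 leukemia: 1 × 10^6 cells were given ip on day 0 to DBA/2J mice, groups of 6 (23-33 g). Treatment was ip from 24 h after inoculation, vehicle 0.9% NaCl with 0.5% Tween-80. Mice were observed daily until death or 45 days. Median survival T/C was calculated from survivors per NCI protocols, and ILS = (T/C − 1) × 100. Active range means doses giving ILS ≥25%; optimal dose means greatest ILS.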

[4] = test system: P388; assay: Antitumor activity was determined against the ip implanted P388 leukemia in mice by change in […] at 133 mg/kg (treatment of 1,5,9qd schedule) dosage; conditions: route intraperitoneal
Method in brief: (§4)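 P388 leukemia, 1×10^6 cells implanted ip on day 0 into DBA/2J mice, groups of 6 (wt 23-33 g). Dosing ip started 24 h post-inoculation, vehicle 0.9% NaCl containing 0.5% Tween-80. Animals were observed daily until death or 45 days. Outputs were weight change, median survival T/C from survivors per NCI protocols, and %ILS = (T/C − 1) × 100.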

[5] = test system: P388; assay: Antitumor activity against ip implanted P388 leukemia in mice expressed as active dose range (1 qd treatment schedule) required to produce increase in life span by >25% was determined; Range is 200-500; method in brief: as §3
[6] = test system: L1210; assay: Antitumor activity against the ic implanted L1210 lymphoid leukemia in mice expressed as optimal dose (1-5qd treatment schedule) required to produce greatest increase in life span was determined
Method in brief: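 DBA/2J mice, groups of 6 (26-32 g), got 1 × 10^5 L1210 cells ic on day 0. Dosing was ip starting 24 h later, as a sonicated solution or suspension in 0.9% NaCl with 0.5% Tween-80, over a wide dose range. Mice were followed daily until death. Median survival T/C was taken from survivors per NCI protocols, and ILS = (T/C − 1) × 100. Active range means doses giving ILS ≥25%; optimal dose means greatest ILS.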

[7] = test system: P388; assay: Antitumor activity was determined against the ip implanted P388 leukemia in mice by 45-day survivors in mice at 60 mg/kg (1-5qd treatment schedule) dosage; conditions: route intraperitoneal; method in brief: as §1
[8] = test system: P388; assay: (§5) Antitumor activity against the ip implanted P388 leukemia in mice expressed as optimal dose (1-5qd treatment schedule) required to produce greatest increase in life span was determined; design: unit: mg/kg; method in brief: as §3
[9] = test system: L1210; assay: Antitumor activity against the ip implanted L1210 leukemia in mice expressed as optimal dose (1-5qd treatment schedule) required to produce greatest increase in life span was determined; method in brief: as §2
[10] = test system: P388; assay: Antitumor activity against the ip implanted P388 leukemia in mice expressed as optimal dose (1,5,9qd treatment schedule) required to produce greatest increase in life span was determined; design: unit: mg/kg; method in brief: as §3
[11] = test system: P388; assay: Antitumor activity against the ip implanted P388 leukemia in mice expressed as optimal dose (1 qd treatment schedule) required to produce greatest increase in life span was determined; method in brief: as §3
[12] = test system: P388; assay: Antitumor activity was determined against the ip implanted P388 leukemia in mice by change in […] at 60 mg/kg (1-5qd treatment schedule) dosage; conditions: route intraperitoneal; method in brief: as §4
[13] = test system: P388; assay: Antitumor activity was determined against the ip implanted P388 leukemia in mice by 45-day survivors in mice at 133 mg/kg (treatment of 1,5,9qd schedule) dosage; conditions: route intraperitoneal; method in brief: as §1
[14] = test system: P388; assay: Antitumor activity was determined against the ip implanted P388 leukemia in mice by percent median survival rate (treated/control) at 133 mg/kg (treatment of 1,5,9qd schedule) dosage; >45.0/11.0; conditions: route intraperitoneal; method in brief: as §1
[15] = test system: P388; assay: Antitumor activity was determined against the ip implanted P388 leukemia in mice by percent increase in life span at 60 mg/kg (1-5qd treatment schedule) dosage; conditions: route intraperitoneal; method in brief: as §1
[16] = test system: L1210; assay: Antitumor activity was determined against the ip implanted L1210 leukemia in mice by percent increase in life span at 400 mg/kg (treatment of 1qd schedule) dosage; conditions: route intraperitoneal
Method in brief: (§6)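 DBA/2J mice in groups of 6 (wt 23-28 g) were inoculated ip with 1×10^6 L1210 cells on day 0. Dosing was ip from 24 h, in 0.9% NaCl with 0.5% Tween-80 (conjugates sonicated), across a range of doses. Mice were observed daily until death or 45 days. Median T/C was computed from survivors per NCI protocols, and ILS = (T/C − 1)×100.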

[17] = test system: P388; assay: as §5; method in brief: as §3
[18] = test system: L1210; assay: Antitumor activity was determined against the ip implanted L1210 leukemia in mice by 45-day survivors in mice at 400 mg/kg (treatment of 1qd schedule) dosage; conditions: route intraperitoneal; method in brief: as §6
[19] = test system: L1210; assay: Antitumor activity was determined against the ip implanted L1210 leukemia in mice by 45-day survivors in mice at 80 mg/kg (treatment of 1-5qd schedule) dosage; conditions: route intraperitoneal; method in brief: as §6
[20] = test system: L1210; assay: Antitumor activity was determined against the ip implanted L1210 leukemia in mice by change in […] at 400 mg/kg (treatment of 1qd schedule) dosage; conditions: route intraperitoneal
Method in brief: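 DBA/2J mice, 6 per group (wt 23-28 g), inoculated ip with 1×10^6 L1210 cells on day 0. Treatment was given ip in 0.9% NaCl with 0.5% Tween-80, starting 24 h later. Weight change was taken on day 8. Mice were observed daily until death or 45 days. Median survival T/C and %ILS = (T/C − 1) × 100 came from survivors per NCI protocols, and 45-day survivors were counted.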

[21] = test system: P388; assay: Antitumor activity was determined against the ip implanted P388 leukemia in mice by change in […] at 500 mg/kg (treatment of 1qd schedule) dosage; conditions: route intraperitoneal; method in brief: as §4
[22] = test system: P388; assay: Antitumor activity was determined against the ip implanted P388 leukemia in mice by 45-day survivors in mice at 500 mg/kg (treatment of 1qd schedule) dosage; conditions: route intraperitoneal; method in brief: as §1
[23] = test system: P388; assay: Antitumor activity was determined against the ip implanted P388 leukemia in mice by percent increase in life span at 500 mg/kg (treatment of 1qd schedule) dosage; conditions: route intraperitoneal; method in brief: as §1

Compound | ILS [1] | Optimal dose [2] [mg/kg/day] | Active dose range [3] [mg/kg/day] | Weight change [4] [g mouse-1] | Active dose range [5] [mg/kg/day] | Optimal dose [6] [mg] | Survivors [7] | Optimal dose [8] [mg] | Optimal dose [9] [mg] | Optimal dose [10] [mg] | Optimal dose [11] [mg] | Weight change [12] [g mouse-1] | Survivors [13] | T/C [14] [%] | ILS [15] | ILS [16] | Optimal dose [17] [mg] | Survivors [18] | Weight change [20] [g mouse-1] | Weight change [21] [g mouse-1] | also measured
CCCCCCCCCCCCCCCC(=O)OC[C@H](COP(=O)(O)OP(=O)(O)OC[C@H]1O[C@@H](n2ccc(N)nc2=O)[C@@H](O)[C@@H]1O)OC(=O)CCCCCCCCCCCCCCC | >309 | 300 | 40 | -1.43 | 200 | 80 | 5 | 60 | 40 | 133 | 500 | -1.92 | 4 | >45 | >309 |  |  |  |  |  | 
CCCCCCCCCCCCCCCCOCC(COP(=O)(O)OP(=O)(O)OC[C@H]1O[C@@H](n2ccc(N)nc2=O)[C@@H](O)[C@@H]1O)OC(=O)CCCCCCCCCCCCCCC (mixture of isomers) | >309 | 400 |  | -0.25 |  | 100 |  |  | 80 | 133 | 300 |  | 4 | >45 |  | 293 | 60 | 0 | 1.47 |  | Survivors [19]: 0
CCCCCCCCCCCCCCCCCCOCC(COP(=O)(O)OP(=O)(O)OC[C@H]1O[C@@H](n2ccc(N)nc2=O)[C@@H](O)[C@@H]1O)OC(=O)CCCCCCCCCCCCCCC (mixture of isomers) |  | 400 | 40 |  | 200 |  | 0 | 60 | 100 | 67 | 500 | -0.12 |  |  | 109 | 257 |  | 0 | -1 | -0.07 | Survivors [22]: 4; ILS [23]: >309
Nc1ccn([C@@H]2O[C@H](CO)[C@@H](O)[C@@H]2O)c(=O)n1 [CYTARABINE] |  | 400 |  |  |  | 300 |  |  | 200 |  | 500 |  |  |  |  | 19 | 200 | 0 | 2.37 | 0.72 | Survivors [22]: 0; ILS [23]: 36
